Our source for the ILS, Weight change and MST values is ChEMBL document CHEMBL1122269, “Synthesis and biological evaluation of neutral derivatives of 5-fluoro-2'-deoxyuridine 5'-phosphate” (1983).

Assay [1] deals with P388. Description: Percentage increase in life span of murine leukemia P388 resistant to 5-FU, at a dose 300 mg/kg. Type of assay: functional. To be noted: Mus musculus. The method, boiled down:
(§1)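 P-388 model in male BDF₁ mice, six per group, average weight 23 g: 1×10^6 cells ip on day 0, then compound in 0.9% saline ip daily ×5 from 24 h. Mice were observed up to 60 days. % ILS = (T/C − 1) × 100, using median survival of treated mice versus saline-treated controls.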

For assay [2], the system named is P388. The experiment in a line: Percentage increase in life span of murine leukemia P388 resistant to 5-FU at dose 108 mg/kg. In kind it is functional. To be noted: Mus musculus. The method, boiled down:
as §1

For assay [3], the system named is P388. Description: Percentage increase in life span of murine leukemia P388 resistant to 5-FU at dose 180 mg/kg. In kind it is functional. To be noted: Mus musculus. The method, boiled down: as §1
Assay [4] has as its system P388. Description: Percentage increase in life span of murine leukemia P388 resistant to 5-FU at dose 500 mg/kg. In kind it is functional. The conditions noted are these: Mus musculus. The gist of the method:
as §1

Assay [5] has as its system P388. The experiment in a line: Percentage increase in life span of murine leukemia P388 sensitive to 5-FU, at dose 108 mg/kg. To be noted: Mus musculus. Type of assay: functional. The method, boiled down:
as §1

The subject of assay [6] is P388. The experiment in a line: Percentage increase in life span of murine leukemia P388 sensitive to 5-FU, at dose 180 mg/kg. Type of assay: functional. The conditions noted are these: Mus musculus. The method, boiled down: as §1
In assay [7] the test system is P388. The experiment in a line: Percentage increase in life span of murine leukemia P388 sensitive to 5-FU, at dose 300 mg/kg. Type of assay: functional. The conditions noted are these: Mus musculus. The method, boiled down:
as §1

Assay [8] relates to P388. Description: Average percentage weight change on day 6 in murine leukemia P388 resistant to 5-FU at dose 108 mg/kg. Type of assay: functional, Mus musculus. The method, boiled down:
(§2)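 Male BDF₁ mice, six per group, average weight 23 g, were inoculated ip on day 0 with 1×10^6 P-388 leukemia cells, either 5-FU-sensitive or 5-FU-resistant. Compound in 0.9% saline was given ip once daily for 5 consecutive days, starting 24 h after tumor transplantation. Saline-treated animals served as controls.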

Assay [9] deals with P388. Description: Average percentage weight change on day 6 in murine leukemia P388 resistant to 5-FU at dose 300 mg/Kg. In kind it is functional, Mus musculus. The gist of the method:
as §2

Assay [10] deals with P388. The experiment in a line: Average percentage weight change on day 6 in murine leukemia P388 resistant to 5-FU at dose 500 mg/kg. Type of assay: functional, Mus musculus. The method, boiled down:
as §2

Assay [11] concerns P388. The experiment in a line: Percentage increase in life span of murine leukemia P388 sensitive to 5-FU at dose 500 mg/kg. In kind it is functional. To be noted: Mus musculus. The method, boiled down: as §1
Assay [12] relates to P388. Description: Average percentage weight change on day 6 in murine leukemia P388 sensitive to 5-FU at dose 108 mg/kg. In kind it is functional, Mus musculus. The method, boiled down:
as §2

The subject of assay [13] is P388. The experiment in a line: Average percentage weight change on day 6 in murine leukemia P388 sensitive to 5-FU at dose 180 mg/kg. Type of assay: functional, Mus musculus. The method, boiled down:
as §2

Assay [14] relates to P388. The experiment in a line: Average percentage weight change on day 6 in murine leukemia P388 sensitive to 5-FU at dose 300 mg/kg. In kind it is functional, Mus musculus. The gist of the method:
as §2

The test system of assay [15] is P388. The experiment in a line: Average percentage weight change on day 6 in murine leukemia P388 sensitive to 5-FU at dose 500 mg/kg. In kind it is functional, Mus musculus. The method, boiled down:
as §2

For assay [16], the system named is P388. The experiment in a line: Median survival time (MST) of murine leukemia P388 (1*10e 6 cells) resistant to 5-FU in mice at dose of 108 mg/kg(ip). In kind it is functional, Mus musculus. The gist of the method:
(§3)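 Male BDF₁ mice, six per group, average weight 23 g, were inoculated ip with 1×10^6 P-388 cells on day 0. Compound in 0.9% saline was given ip daily for 5 days from 24 h post-implant. Mice were followed for 60 days or until death, and median survival time was recorded. Saline-treated controls numbered 20 mice.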

Assay [17] deals with P388. The experiment in a line: Median survival time (MST) of murine leukemia P388 (1*10e 6 cells) resistant to 5-FU in mice at dose of 180 mg/kg(ip). Type of assay: functional, Mus musculus. The method, boiled down: as §3
Assay [18] concerns P388. Description: Median survival time (MST) of murine leukemia P388 (1*10e 6 cells) resistant to 5-FU in mice at dose of 300 mg/kg(ip). In kind it is functional, Mus musculus. The gist of the method:
as §3

In assay [19] the test system is P388. The experiment in a line: Median survival time (MST) of murine leukemia P388 (1*10e 6 cells) sensitive to 5-FU in mice at dose of 500 mg/kg(ip). In kind it is functional, Mus musculus. The method, boiled down: as §3
For assay [20], the system named is P388. Description: Median survival time (MST) of murine leukemia P388 (1*10e 6 cells) resistant to 5-FU in mice at dose of 500 mg/kg(ip). Type of assay: functional, Mus musculus. The gist of the method: as §3
Assay [21] relates to P388. The experiment in a line: Median survival time (MST) of murine leukemia P388 (1*10e 6 cells) sensitive to 5-FU in mice at dose of 108 mg/kg(ip). In kind it is functional, Mus musculus. The method, boiled down: as §3
Assay [22] deals with P388. The experiment in a line: Median survival time (MST) of murine leukemia P388 (1*10e 6 cells) sensitive to 5-FU in mice at dose of 180 mg/kg(ip). Type of assay: functional, Mus musculus. The method, boiled down:
as §3

Assay [23] concerns P388. The experiment in a line: Median survival time (MST) of murine leukemia P388 (1*10e 6 cells) sensitive to 5-FU in mice at dose of 300 mg/kg(ip). In kind it is functional, Mus musculus. The method, boiled down: as §3
Assay [24] deals with P388. Description: Average percentage weight change on day 6 in murine leukemia P388 resistant to 5-FU at dose 180 mg/kg. In kind it is functional, Mus musculus. The method, boiled down:
as §2

What is called ILS is how much longer treated animals lived than controls. Read a high ILS as a large benefit in survival. With `O=c1[nH]c(=O)n([C@H]2C[C@H](O)[C@@H](COP3(=O)OCCCO3)O2)cc1F`, the values for the increase in lifespan (ILS) at 300 mg/kg in the assay on P388 [1] and in the assay on P388 [7] were 0% and 22%, respectively. Besides, the ILS at 108 mg/kg was found to be 0% in the assay with P388 [2] and 11% with P388 [5]. Further, the results for the ILS at 180 mg/kg in the assay with P388 [3] and with P388 [6] were 0% and 11%, respectively. Also, the increase in lifespan (ILS) at 500 mg/kg in the assay with P388 [4] amounted to 0%; in the assay with P388 [11], 33%. Further, the Weight change in the assay on P388 [8] is listed as 6.3%; with P388 [9], 1.2%; in the assay with P388 [10], 0.6%; in the assay on P388 [12], 1.7%; with P388 [13], 0%; in the assay on P388 [14], -8.8%. Moreover, the Weight change is -12.4% with P388 [15] and 4.1% in the assay on P388 [24]. In addition, the MST in the assay on P388 [16] came out at 10 days; in the assay on P388 [17] it was 10 days; in the assay with P388 [18], 10 days; in the assay with P388 [19], 12 days; in the assay on P388 [20], 10 days; with P388 [21] it was 10 days. Further, the figures for the MST in the assay on P388 [22] and in the assay on P388 [23] were 10 days and 11 days, respectively.
